Measurements from ChEMBL document CHEMBL1828627, “High-throughput-screening-based identification and structure-activity relationship characterization defined (S)-2-(1-aminoisobutyl)-1-(3-chlorobenzyl)benzimidazole as a highly antimycotic agent nontoxic to cell lines” (J Med Chem, 2011).
Converted amounts (≈) assume the structure as drawn. The source made the active and inactive calls.

How the values were obtained:
Candida albicans [1] = assay: Antifungal activity against Candida albicans CA21 by broth dilution method; type: functional
Summary of the method: (§1)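 MICs by broth microdilution following CLSI M27-A3 for yeasts, with fluconazole as the reference antifungal. Panel covered type strains and clinical isolates of Candida spp. (21 strains). Reference control strains: C. albicans DSMZ 11949, C. glabrata ATCC 90030, C. parapsilosis 22019 and 90018, Issatchenkia orientalis ATCC 6258. MIC in μg/mL; averages given as geometric means.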

Pichia kudriavzevii = assay: Antifungal activity against Issatchenkia orientalis ATCC 6258 by broth dilution method; type: functional; summary of the method: as §1
Candida albicans [2] = assay: Antifungal activity against Candida albicans AN 1994 by broth dilution method; type: functional; summary of the method: as §1
Nakaseomyces glabratus [3] = assay: Antifungal activity against Candida glabrata AN 8626 by broth dilution method; type: functional; summary of the method: as §1
Candida parapsilosis [4] = assay: Antifungal activity against Candida parapsilosis AN 5485 by broth dilution method; type: functional; conditions: Lodderomyces parapsilosis; summary of the method: as §1
Candida parapsilosis [5] = assay: Antifungal activity against Candida parapsilosis 90018 by broth dilution method; type: functional; conditions: Lodderomyces parapsilosis; summary of the method: as §1
Candida albicans [6] = assay: Antifungal activity against Candida albicans AN 3156 by broth dilution method; type: functional; summary of the method: as §1
Candida albicans [7] = assay: Antifungal activity against Candida albicans AM2001/2007 by broth dilution method; type: functional; summary of the method: as §1
Nakaseomyces glabratus [8] = assay: Antifungal activity against Candida glabrata CG 7 by broth dilution method; type: functional; summary of the method: as §1
Candida parapsilosis [9] = assay: Antifungal activity against Candida parapsilosis AV 7675 by broth dilution method; type: functional; conditions: Lodderomyces parapsilosis; summary of the method: as §1
Candida parapsilosis [10] = assay: Antifungal activity against Candida parapsilosis 22019 by broth dilution method; type: functional; conditions: Lodderomyces parapsilosis; summary of the method: as §1
Candida albicans [11] = assay: Antifungal activity against Candida albicans MY 2902/2008 by broth dilution method; type: functional; summary of the method: as §1
Nakaseomyces glabratus [12] = assay: Antifungal activity against Candida glabrata ATCC 90030 by broth dilution method; type: functional; summary of the method: as §1
Candida albicans [13] = assay: Antifungal activity against Candida albicans DSMZ 11949 by broth dilution method; type: functional; summary of the method: as §1
Candida albicans [14] = assay: Antifungal activity against Candida albicans Jg 32570 by broth dilution method; type: functional; summary of the method: as §1
Candida albicans [15] = assay: Antifungal activity against Candida albicans SCS 71865 L by broth dilution method; type: functional; summary of the method: as §1
Candida albicans [16] = assay: Antifungal activity against Candida albicans AN 562 by broth dilution method; type: functional; summary of the method: as §1
Candida albicans [17] = assay: Antifungal activity against Candida albicans CA20 by broth dilution method; type: functional; summary of the method: as §1
Candida albicans [18] = assay: Antifungal activity against Candida albicans AN 1699 by broth dilution method; type: functional; summary of the method: as §1
Candida albicans [19] = assay: Antifungal activity against Candida albicans VB 1723 by broth dilution method; type: functional; summary of the method: as §1
Candida tropicalis = assay: Antifungal activity against Candida tropicalis AN 1946 by broth dilution method; type: functional; summary of the method: as §1
[20] = Cytotoxicity against human HeLa cells assessed as cell viability after 5 days by fluorescein diacetate assay; type: cell-based
[21] = Selectivity index of CC50 for human HeLa cells to IC50 for Candida albicans SC5314 infected in HeLa cells
Summary of the method: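 Selectivity index calculated as CC50/IC50. CC50 is the half-maximal cytotoxic concentration in HeLa cells; IC50 is the half-maximal antimycotic concentration in the C. albicans–infected HeLa assay. Both come from 5-day fluorescein diacetate viability readouts.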

Candida albicans [22] = assay: Antifungal activity against Candida albicans SC5314 infected in HeLa cells after 5 days by fluorescein diacetate assay; type: functional, organism-based; conditions: Candida albicans, SC5314, HeLa, 120 h; read-out: IC50
Summary of the method: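 HeLa cells co-incubated with C. albicans and compound for 5 days. Dose–response from resynthesized compounds. Host-cell viability checked microscopically at 18 h, then quantified at day 5 by fluorescein diacetate conversion to a fluorophore by live cells. Wells also inspected visually for yeast growth. Controls: untreated uninfected HeLa (~100%) and untreated infected HeLa (~0%). IC50 derived from infected cells; CC50 as half-maximal cytotoxic concentration.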

Candida albicans [23] = assay: Antifungal activity against Candida albicans SC5314 infected in HeLa cells at 20 uM after 5 days by fluorescein diacetate assay; type: functional, organism-based
Summary of the method: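 Primary HTS: HeLa cells co-incubated with C. albicans plus a single compound at ~20 μM for 5 days. Viability checked microscopically at 18 h and quantified at day 5 by fluorescein diacetate fluorescence. Wells also scanned visually for yeast growth. Hit criterion: >40% signal relative to the uninfected untreated HeLa (~100%) and infected untreated HeLa (~0%) controls.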

| SMILES | MIC (Candida albicans [1]) [µg/mL] | MIC (Pichia kudriavzevii) [µg/mL] | MIC (Candida albicans [2]) [µg/mL] | MIC (Nakaseomyces glabratus [3]) [µg/mL] | MIC (Candida parapsilosis [4]) [µg/mL] | MIC (Candida parapsilosis [5]) [µg/mL] | MIC (Candida albicans [6]) [µg/mL] | MIC (Candida albicans [7]) [µg/mL] | MIC (Nakaseomyces glabratus [8]) [µg/mL] | MIC (Candida parapsilosis [9]) [µg/mL] | MIC (Candida parapsilosis [10]) [µg/mL] | MIC (Candida albicans [11]) [µg/mL] | MIC (Nakaseomyces glabratus [12]) [µg/mL] | MIC (Candida albicans [13]) [µg/mL] | MIC (Candida albicans [14]) [µg/mL] | MIC (Candida albicans [15]) [µg/mL] | MIC (Candida albicans [16]) [µg/mL] | MIC (Candida albicans [17]) [µg/mL] | MIC (Candida albicans [18]) [µg/mL] | MIC (Candida albicans [19]) [µg/mL] | further results |
| --- | --- | --- | --- | --- | --- | --- | --- | --- | --- | --- | --- | --- | --- | --- | --- | --- | --- | --- | --- | --- | --- |
| OC(Cn1cncn1)(Cn1cncn1)c1ccc(F)cc1F [FLUCONAZOLE] | 0.125 (≈ 0.408 µM) | 0.25 (≈ 0.816 µM) | 128 (≈ 418 µM) | 4 (≈ 13.1 µM) | 0.25 (≈ 0.816 µM) | 0.25 (≈ 0.816 µM) | 8 (≈ 26.1 µM) | 0.5 (≈ 1.63 µM) | 4 (≈ 13.1 µM) | 2 (≈ 6.53 µM) | 1 (≈ 3.27 µM) | 0.5 (≈ 1.63 µM) | 0.125 (≈ 0.408 µM) | 2 (≈ 6.53 µM) | 128 (≈ 418 µM) | 0.125 (≈ 0.408 µM) | 1 (≈ 3.27 µM) | 0.125 (≈ 0.408 µM) | 8 (≈ 26.1 µM) | 0.5 (≈ 1.63 µM) | MIC (Candida tropicalis): 128 µg/mL (≈ 418 µM) |
| CC(C)[C@H](N)c1nc2ccccc2n1Cc1cccc(Cl)c1 | 0.125 (≈ 0.398 µM) | 0.5 (≈ 1.59 µM) | 16 (≈ 51 µM) | 0.125 (≈ 0.398 µM) | 1 (≈ 3.19 µM) | 0.5 (≈ 1.59 µM) | 16 (≈ 51 µM) | 0.25 (≈ 0.797 µM) | 2 (≈ 6.37 µM) | 8 (≈ 25.5 µM) | 2 (≈ 6.37 µM) | 16 (≈ 51 µM) | 0.125 (≈ 0.398 µM) | 2 (≈ 6.37 µM) | 16 (≈ 51 µM) | 64 (≈ 204 µM) | 16 (≈ 51 µM) | 0.125 (≈ 0.398 µM) | 32 (≈ 102 µM) | 0.25 (≈ 0.797 µM) | CC50 at 120 h [20]: 97.5 µM; Ratio CC50/IC50 [21]: 130; IC50 (Candida albicans [22]): 0.75 µM; MIC (Candida tropicalis): 4 µg/mL (≈ 12.7 µM) |
| C[C@H](N)c1nc2ccccc2n1Cc1cccc(Cl)c1 | 0.125 (≈ 0.437 µM) | 4 (≈ 14 µM) | 16 (≈ 56 µM) | 4 (≈ 14 µM) | 8 (≈ 28 µM) | 4 (≈ 14 µM) | 16 (≈ 56 µM) | 8 (≈ 28 µM) | 8 (≈ 28 µM) | 128 (≈ 448 µM) | 4 (≈ 14 µM) | 0.5 (≈ 1.75 µM) | 8 (≈ 28 µM) | 4 (≈ 14 µM) | 128 (≈ 448 µM) | 8 (≈ 28 µM) | 16 (≈ 56 µM) | 0.125 (≈ 0.437 µM) | 16 (≈ 56 µM) | 1 (≈ 3.5 µM) | inhibition (Candida albicans [23]): inactive; CC50 at 120 h [20]: 19.3 µM; Ratio CC50/IC50 [21]: 2.5; IC50 (Candida albicans [22]): 7.8 µM; MIC (Candida tropicalis): 8 µg/mL (≈ 28 µM) |
| CC(C)[C@H](N)c1nc2ccccc2n1Cc1cccc(F)c1 | 0.125 (≈ 0.42 µM) | 16 (≈ 53.8 µM) | 2 (≈ 6.73 µM) | 16 (≈ 53.8 µM) | 16 (≈ 53.8 µM) | 16 (≈ 53.8 µM) | 16 (≈ 53.8 µM) | 4 (≈ 13.5 µM) | 64 (≈ 215 µM) | 128 (≈ 430 µM) | 16 (≈ 53.8 µM) | 16 (≈ 53.8 µM) | 8 (≈ 26.9 µM) | 16 (≈ 53.8 µM) | 128 (≈ 430 µM) | 16 (≈ 53.8 µM) | 16 (≈ 53.8 µM) | 0.125 (≈ 0.42 µM) | 16 (≈ 53.8 µM) | 4 (≈ 13.5 µM) | inhibition (Candida albicans [23]): inactive; CC50 at 120 h [20]: 20.6 µM; Ratio CC50/IC50 [21]: 9.4; IC50 (Candida albicans [22]): 2.2 µM; MIC (Candida tropicalis): 32 µg/mL (≈ 108 µM) |
| Cc1cccc(Cn2c([C@@H](N)C(C)C)nc3ccccc32)c1 | 0.5 (≈ 1.7 µM) | 1 (≈ 3.41 µM) | 32 (≈ 109 µM) | 0.125 (≈ 0.426 µM) | 2 (≈ 6.82 µM) | 1 (≈ 3.41 µM) | 32 (≈ 109 µM) | 16 (≈ 54.5 µM) | 32 (≈ 109 µM) | 128 (≈ 436 µM) | 1 (≈ 3.41 µM) | 32 (≈ 109 µM) | 0.25 (≈ 0.852 µM) | 16 (≈ 54.5 µM) | 128 (≈ 436 µM) | 32 (≈ 109 µM) | 32 (≈ 109 µM) | 0.125 (≈ 0.426 µM) | 64 (≈ 218 µM) | 32 (≈ 109 µM) | inhibition (Candida albicans [23]): inactive; CC50 at 120 h [20]: 10.6 µM; Ratio CC50/IC50 [21]: 3.2; IC50 (Candida albicans [22]): 3.3 µM; MIC (Candida tropicalis): 8 µg/mL (≈ 27.3 µM) |
| CCC[C@H](N)c1nc2ccccc2n1Cc1ccc(Cl)cc1 |  |  |  |  |  |  |  |  |  |  |  |  |  |  |  |  |  |  |  |  | inhibition (Candida albicans [23]): inactive; CC50 at 120 h [20]: 28 µM; Ratio CC50/IC50 [21]: 14; IC50 (Candida albicans [22]): 2 µM |
| Cc1cccc(Cn2c([C@H](C)N)nc3ccccc32)c1 | 64 (≈ 241 µM) | 128 (≈ 482 µM) | 128 (≈ 482 µM) | 64 (≈ 241 µM) | 128 (≈ 482 µM) | 128 (≈ 482 µM) | 128 (≈ 482 µM) | 64 (≈ 241 µM) | 64 (≈ 241 µM) | 128 (≈ 482 µM) | 128 (≈ 482 µM) | 32 (≈ 121 µM) | 64 (≈ 241 µM) | 8 (≈ 30.1 µM) | 128 (≈ 482 µM) | 128 (≈ 482 µM) | 128 (≈ 482 µM) | 1 (≈ 3.77 µM) | 128 (≈ 482 µM) | 128 (≈ 482 µM) | inhibition (Candida albicans [23]): inactive; MIC (Candida tropicalis): 128 µg/mL (≈ 482 µM) |
